From PubChem
The sample as a whole holds a higher share of hits than the screen did.
INS promoter act – activators of insulin promoter-driven GFP, primary screen, imaging, TRM-6 cells, eGFP reporter, cell count; plate-scaled: unstimulated 0, stimulated control 100; activation, % at 2 µM; hit rate 0.81% among 130,000; AID 1296, 2008;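 active = activation at 2 µM above a set limit, confirmed on inspection of the cell images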;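 note: share of cells whose green reporter signal exceeds an intensity cutoff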
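Material: Human fetal islet-derived TRM-6 cells with tamoxifen-inducible insulin promoter–eGFP reporter | Medium: Low-glucose (5.5 mM) medium with tamoxifen | Probe or stimulus: Tamoxifen inducer, 0.75 µM, in seeding medium | Schedule: Tamoxifen pre-incubation 15 h overnight, then compound exposure 48 h at 37 °C | Detection: High-content imaging of fixed cells with Hoechst nuclear stain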
Active calls of the source: *; [ ] = another dose, or the depositor's remark.

SMILES	INS promoter act
CCN(C(=O)Cc1c(C(=O)O)n(C)c2ccccc12)c1ccc(F)cc1	-7.1
CCC1(CC)C(=O)NC(=O)NC1=Nc1cccc(OC)c1	167.7*
CC(C)(C)c1ccc(-c2noc(CCC(=O)NCC3CCCO3)n2)cc1 (stereo unspecified)	3.1
CCC(C)N1C(=O)CCC1C(=O)O (stereo unspecified)	0.0
CCCOc1ccc(/C=N/Nc2ccccc2[N+](=O)[O-])c(OCCC)c1	-83.9
Cc1cc(C)nc(/N=C(/NC(=O)Nc2cccc(Cl)c2)Nc2ccccc2)n1	6.7
Cc1ccc(C(=O)c2cc([N+](=O)[O-])ccc2N2CCCCC2)c(C)c1	148.4
CC(=O)Nc1ccccc1C(=O)C(=O)Nc1ccc(C(=O)N2CCOCC2)cc1	-3.7
Cc1ccccc1N1C(=O)C(Oc2ccc(Cl)cc2)C1CNC(C)(C)C (stereo unspecified)	0.0
COc1ccc(-c2[nH]ncc2CN2CCC(N3CCSCC3)CC2)c(F)c1	8.7
Cc1ccc2nc(NC(=O)c3ccc(OCC4CCCO4)cc3)sc2c1 (stereo unspecified)	0.0
O=C(OCCN1C(=O)c2cccc3c(N4CCOCC4)ccc(c23)C1=O)c1cc(Cl)cc(Cl)c1	203.6*
COCCn1nnnc1SCC(=O)Nc1ccc2c(c1)OCO2	6.7
O=C(OCCN(C1=NS(=O)(=O)c2ccccc21)c1ccccc1Cl)c1ccc(Cl)cc1	-5.7
CCOC(=O)C(/C=C(\C#N)C(=O)OCC)=C(/N)N1CCN(c2ccccc2)CC1	-7.1
Cc1ccc(C(=O)NC(=S)Nc2ccccc2N2CCCC2)cc1[N+](=O)[O-]	0.0
O=[N+]([O-])c1ccc(-c2ccc(/C=N/Nc3nc(N4CCCCC4)nc(N4CCCCC4)n3)o2)cc1	614.3*
CCC(C)(C)n1nnnc1C(c1ccc(C)cc1)N1CCN(Cc2ccc3c(c2)OCO3)CC1 (stereo unspecified)	-3.4
CC(=O)C(=Nc1ccccc1Cl)NNc1ccc(Cl)cc1	-75.0
Cn1nnnc1SCC(=O)N1c2ccccc2Sc2ccccc21	-9.1
CCCCN1C(=O)/C(=C/C=C2\SCCN2C)SC1=S	407.7*
Cc1ccc(NC(=O)C(=O)NCCN2CCN(S(=O)(=O)c3ccccc3)CC2)cc1C	-6.7
COc1cc([N+](=O)[O-])ccc1NC(=O)CSc1nc2ccccc2n1-c1ccccc1	6.9
O=C(c1cnn2c(C(F)F)cc(-c3ccccc3)nc12)N1CCN2CCCC2C1 (stereo unspecified)	104.5
CCOc1ccc(-c2cc(C(=O)N3CCN(c4ccccn4)CC3)c3ccccc3n2)cc1	740.0*
SMILES	INS promoter act
O=C(CCc1nc2ccccc2c(=O)[nH]1)N1CCN(c2ccc(F)cc2)CC1	0.0
CCCS(=O)c1nc(C)cc(C)c1S(C)(=O)=O (stereo unspecified)	177.8
COc1ccccc1N(CC(=O)Nc1ccccc1C)S(C)(=O)=O	8.3
CCN1CCN(c2nc3ccccc3nc2C(C#N)C(=O)OC2CCCCC2)CC1 (stereo unspecified)	-7.7
COc1cc(NC(=S)N2CCC(C(O)(c3ccccc3)c3ccccc3)CC2)cc(OC)c1	-3.4
CCCCP(=O)(CCCC)Cc1ccccc1O	610.0*
COC(=O)C1=C(C)NC(=O)NC1c1ccc(-c2ccc(F)cc2)o1 (stereo unspecified)	-5.6
CCCN1C(=O)c2cccc3c(N4CCCCC4)ccc(c23)C1=O	244.8*
CCOC(=O)NC(=O)c1cn(CCN(C)C)c(=O)[nH]c1=O	7.1
O=C1OCC(CO)(CO)N=C1NNc1ccccc1Cl	0.0
CCc1nnc(NC(=O)CN2CCN(c3nc(-c4ccccc4)cs3)CC2)s1	7.1
CCOC(=O)c1sc2nc(N3CCOCC3)c3c(c2c1N)CCN(C)C3	500.0*
CN(/C(=N\S(=O)(=O)c1ccccc1)c1ccccc1)c1ccc(O)cc1	128.6
COc1cccc(N2CCN(C3CC(=O)N(c4ccc(F)c(Cl)c4)C3=O)CC2)c1 (stereo unspecified)	-9.7
CC(=O)OC(C(=O)Nc1ccccc1C)C(OC(C)=O)C(OC(C)=O)C(OC(C)=O)C(=O)Nc1ccccc1C (stereo unspecified)	206.3
CC1C2=C(CC(C)(C)CC2=O)NC2=C1C(=O)CC(C)(C)C2	-4.8
N#C/C(=C\c1ccc(N2CCOCC2)o1)c1nc2ccccc2[nH]1	142.1*
Cc1ccc(C(=O)c2cn[nH]c2-c2ccccc2O)cc1	0.0
CCC(=O)N(Cc1ccco1)c1nc(-c2ccccc2)cs1	136.4*
Cn1nnnc1SCC(=O)c1cccs1	-9.1
COc1ccc(CCNC(=O)C2CCN(S(=O)(=O)c3c(C)noc3C)CC2)cc1OC	-65.5
CCSc1nc2ccccc2c(=O)n1OCC(=O)OC	0.0
CC(C)OC(=O)CCNc1n[nH]c(=O)[nH]c1=O	542.9*
COc1cc(C(=O)Nc2ccc3c(c2)OCCO3)ccc1OC(F)F	-3.2
c1ccc(-c2nn3nnnc3c3ccccc23)cc1	174.1
SMILES	INS promoter act
C=CCn1c(CCNC(=O)c2cccs2)nnc1SCC(=O)c1ccc(Br)cc1	-6.9
CCN(CC)c1nc(OCCNC(=O)Nc2ccccc2)nc(N(CC)CC)n1	-71.4
COC(=O)c1cc(C(=O)c2ccc(C(C)(C)C)cc2)c[nH]1	0.0
O=C(CNc1cc(S(=O)(=O)N2CCCC2)ccc1OCC(F)(F)F)Nc1cccc(C(F)(F)F)c1	7.4
COC(=O)c1sccc1NC(=O)c1ccco1	168.8
Cc1ccc(/C=C/C(=O)NCc2ccccn2)o1	-65.5
CSc1ccc(/C=N/NC(=O)c2ccc(C)c(C)c2)cc1	8.3
COC(=O)c1[nH]c2ccccc2c1NC(=O)CN1CCN(c2cccc(OC)c2)C(C)C1 (stereo unspecified)	-9.4
Cc1cccc(NC(=O)NCCc2c[nH]c3ccccc23)c1	2.6
C=CCn1c(CNC(=O)c2ccccc2C)nnc1SCC(=O)NC1CCCC1	304.7
CCOc1cccc(OCCOc2ccccc2[N+](=O)[O-])c1	24.7
CC(=O)Nc1ccc(NC(=O)Cn2cnc3c(nnn3Cc3ccc(F)cc3)c2=O)cc1	0.0
Cc1nnc(NC(=O)c2sc3nc(-c4cccs4)cc(C(F)(F)F)c3c2N)s1	106.8*[may fluoresce]
CN1CCC(=NNC(=O)CN(c2ccc(Oc3ccccc3)cc2)S(C)(=O)=O)CC1	454.5*
O=C1N/C(=C/c2ccc(N3CCOCC3)cc2)C(=O)N1Cc1ccc(F)cc1	-8.3
O/N=C/c1cccnc1Sc1ccccc1	0.0
CC1CCc2c(sc(NS(=O)(=O)c3ccccc3)c2C(=O)OC(C)C)C1 (stereo unspecified)	138.9
CCOC(=O)C1CCCN(C(=O)c2cccs2)C1 (stereo unspecified)	168.8
Cc1ccc(Cn2nnc(C(=O)Nc3cc(C)ccc3C)c2N)cc1	5.7
COc1ccc2c(c1)c(C(=O)N/N=C/c1ccc(OC)c(OC)c1)c(C)n2C	2.0
O=C(COC(=O)C1CC2C=CC1C2)Nc1ccccc1F (stereo unspecified)	-5.9
C=CCNc1nc(NCCN2CCOCC2)nc(N2CCOCC2)n1	493.3*
CC(=O)Nc1ccc(NC(=O)Cn2cnc3c(cnn3C(C)(C)C)c2=O)cc1	431.3*
COc1ccc(CC(=O)n2nc(-c3ccccc3)nc2NCc2ccco2)cc1	641.7*
O=C1OC(N2CCN(C/C=C/c3ccccc3)CC2)c2ccccc21 (stereo unspecified)	-83.3
Cc1ccc(NC(=O)C2(C)Cc3ccccc3C(=O)O2)cc1 (stereo unspecified)	0.0
O=C(c1cccn2c(=O)c3cc(Cl)ccc3nc12)N1CCN(Cc2ccc3c(c2)OCO3)CC1	-9.1
O=S(=O)(NC1CCCC1)c1cccc(S(=O)(=O)N2CCC(n3nnc4ccccc43)CC2)c1	157.1*
CCOC(=O)C(=O)c1c(-c2ccccc2)nc2ccccn12	450.0*
